Reference: article PMC7255057 (Journal of medicinal chemistry, 2019)

How the values were obtained:
[1] = target: T1, human serum albumin (HSA) (Homo sapiens, UniProt P02768); assay: ANS fluorescence binding and competition on HSA; conditions: for displacement of ANS from HSA: 2.5 μM HSA with 5 or 100 μM ANS
In short: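 Fluorescence competition with 2.5 μM HSA and 5 or 100 μM ANS. The test compound was titrated over a concentration range. Excitation was 360 nm, with emission read at 460 and 480 nm to detect blue shifts. Signals were normalised between ANS alone (minimum) and HSA:ANS (maximum). ANS stoichiometry and affinity on HSA were set beforehand by a Sudlow-type titration.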

EPAC1CBD [2] = target: T2, EPAC1CBD (Homo sapiens, UniProt O95398); assay: Nonspecific interaction with EPAC1CBD by global NH-HSQC intensity losses; assay type: binding; conditions: for type of aggregation-based inhibitor: NMR intensity losses and DLS
T2 sequence (O95398 149-318 isoform O95398-3): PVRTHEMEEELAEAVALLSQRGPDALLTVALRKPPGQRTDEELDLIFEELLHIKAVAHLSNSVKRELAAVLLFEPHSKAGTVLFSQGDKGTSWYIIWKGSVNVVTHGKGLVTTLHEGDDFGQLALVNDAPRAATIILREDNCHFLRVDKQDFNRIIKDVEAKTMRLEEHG

[3] = target: T1, human serum albumin (HSA); assay: 13C-oleic acid displacement assay on HSA; assay type: binding; conditions: 250 μM HSA, 1.5 mM OA
In short: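 Recombinant globulin- and fatty-acid-free HSA at 250 μM in 20 mM NaPO4 pH 7.6, 50 mM NaCl in 99.9% D2O, held 37 °C 30 min. 13C-oleic acid (100 mM stock in DMSO-d6, warmed 50 °C 10 min) added to 1.5 mM final, then 37 °C 2 h. {13C–1H}-HSQC recorded with and without test compound at 298 K; site peaks A–H losing intensity mark displacement.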

[4] = Dynamic light scattering of aggregates/micelles; assay type: physicochemical; conditions: for aggregate size range (DLS intensity profile): 500 μM, 2.5% DMSO; for aggregates detectable by DLS in presence of HSA: with HSA
[5] = target: T3, EPAC1CBD (cAMP-binding domain of hEPAC1, residues 149–318) (Homo sapiens, UniProt O95398); assay: NH-HSQC chemical shift titration of EPAC1CBD
T3 sequence (O95398 149-318 isoform O95398-3): T2 sequence (O95398 149-318 isoform O95398-3)
In short: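 100 μM human EPAC1 CBD (residues 149–318) in Tris NMR buffer was titrated with test compound, with or without HSA, and read by 1H-15N HSQC. DMSO was 0.5% per 100 μM compound. Compounded chemical-shift changes from 35 residues were least-squares fitted at 1:1, with ΔCCSmax free or fixed, to give Kd or apparent Kd. Peak intensities were normalised to the compound-free sample and averaged (I/I0).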

EPAC1CBD [6] = target: T2, EPAC1CBD; assay: DLS volume profile of EPAC1CBD in presence of ESIs; assay type: binding
[7] = Transmission electron microscopy of aggregates; assay type: physicochemical; conditions: 200 μM
In short: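 Aggregate samples were applied to 400-mesh copper grids freshly coated with continuous amorphous carbon and glow-discharged at 5 mA for 15 s beforehand. Grids were imaged by transmission electron microscopy on a side-mounted cooled 4-megapixel CCD camera.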

[8] = SPR on nonfunctionalized gold nanoparticle sensor; assay type: physicochemical; conditions: for SPR signal relative to DMSO control: 50 μM and 250 μM, 1.25% DMSO
[9] = target: human serum albumin (HSA) Sudlow sites (Homo sapiens, UniProt P02768); assay: Fluorescence competition with dansylated amino acids; assay type: binding
Sequence of human serum albumin (HSA) Sudlow sites (P02768 25-609): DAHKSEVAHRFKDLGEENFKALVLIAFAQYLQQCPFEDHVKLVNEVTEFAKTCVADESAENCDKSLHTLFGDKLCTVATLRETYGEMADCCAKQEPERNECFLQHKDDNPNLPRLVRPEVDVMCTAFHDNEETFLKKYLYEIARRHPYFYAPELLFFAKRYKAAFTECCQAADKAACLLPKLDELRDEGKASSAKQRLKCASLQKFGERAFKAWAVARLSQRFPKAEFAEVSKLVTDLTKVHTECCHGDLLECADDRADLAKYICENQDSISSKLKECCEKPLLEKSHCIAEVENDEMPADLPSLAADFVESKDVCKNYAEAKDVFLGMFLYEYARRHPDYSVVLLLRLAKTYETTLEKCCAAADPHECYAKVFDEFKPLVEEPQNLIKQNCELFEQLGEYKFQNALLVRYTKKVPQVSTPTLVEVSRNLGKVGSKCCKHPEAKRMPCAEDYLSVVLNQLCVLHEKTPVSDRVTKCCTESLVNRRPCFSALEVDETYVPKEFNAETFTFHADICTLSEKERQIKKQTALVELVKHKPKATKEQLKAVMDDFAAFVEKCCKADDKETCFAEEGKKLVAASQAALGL
In short: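 Dansylated arginine (Sudlow site 1, 1:1) or dansylated phenylalanine (sites 1 and 2) fluorescence with recombinant fatty-acid-free HSA on a plate reader. Excitation was 370 for both probes, with emission at 460 (DanR) or 480 nm (DanF). Probe affinity and stoichiometry came from direct titration. Competitions used 2.5 μM HSA with 100 μM probe and were least-squares fitted assuming no extra sites.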

T1 sequence (P02768 25-609): as above

Compound | type of aggregation-based inhibitor (EPAC1CBD [2]) | displacement of 13C-oleic acid from HSA [3] | aggregate size range (DLS intensity profile) [4] | aggregate morphology (TEM) [7] | EPAC1CBD NH-HSQC signal/intensity loss (EPAC1CBD [2]) | aggregates detectable by DLS in presence of HSA [4] | displacement of ANS from HSA [1] | SPR signal relative to DMSO control [8] | other results
O=S(=O)(O)c1cccc2cccc(Nc3ccccc3)c12 [ANS, 8-anilinonaphthalene-1-sulfonic acid] | – | – | – | – | – | – | – | – | ANS binding stoichiometry and affinity for HSA ([1]; Scatchard plot): binds up to four sites on HSA with low micromolar affinity
CN(C)c1cccc2c(S(=O)(=O)N[C@@H](CCCN=C(N)N)C(=O)O)cccc12 [DanR, dansyl-arginine] | – | – | – | – | – | – | – | – | Kd ([9]; read-out: Kd for HSA Sudlow's Site I, fluorescence titration): ~25 µM
Triton X-100 [TX] | – | – | – | – | no significant chemical shift changes or intensity losses | – | – | – | average aggregate/micelle diameter (DLS) ([4]; compound in isolation): about 10 nm

Continued, in another order:

type of aggregation-based inhibitor (EPAC1CBD [2]) | displacement of 13C-oleic acid from HSA [3] | aggregate size range (DLS intensity profile) [4] | aggregate morphology (TEM) [7] | Compound | EPAC1CBD NH-HSQC signal/intensity loss (EPAC1CBD [2]) | aggregates detectable by DLS in presence of HSA [4] | displacement of ANS from HSA [1] | SPR signal relative to DMSO control [8] | other results
Type A | displace OA at multiple sites | 90–600 nm | more amorphous morphology | C[C@@H]1CCc2c(cc(Br)c(F)c2Br)N1C=O [CE3F4R] | no more than that caused by DMSO | no detectable aggregates in the presence of HSA | unable to displace ANS | no significant change in SPR signal | coaggregate size with TX (DLS) ([4]; TX:CE3F4R 1:2 (0.0075% TX, 200 μM CE3F4R)): around 70 nm; increase of apparent Kd for EPAC1CBD binding caused by HSA ([5]; CE3F4R titration with vs without HSA): 5–10 fold; concentration at which dissociation from EPAC1CBD starts ([5]; presence of HSA): ≥ 750 µM; change of EPAC1CBD DLS volume profile (EPAC1CBD [6]; below or above CAC): does not result in any major change in the volume profile of EPAC1CBD; displacement of dansylated amino acids from HSA ([9]; concentrations below CAC): ineffective at displacing either of the dansylated amino acids from HSA
type B | displace OA at multiple sites | 90–600 nm | spherical micellar morphology | CC(C)(C)c1cc(C(=O)/C(C#N)=N/Nc2cccc(Cl)c2)no1 [ESI-09] | substantial signal losses for EPAC1CBD peaks | no detectable aggregates in the presence of HSA | can fully displace even large excesses of ANS at low micromolar concentrations | significant difference for ESI-09 when injected at a concentration that is above its CAC | ESI-09 concentration giving similar signal loss in presence of HSA (EPAC1CBD [2]; compared with 100 μM ESI-09 without HSA): around 400 μM; increase of EPAC1CBD HSQC intensities in presence of HSA (EPAC1CBD [2]; most ESI-09 concentrations): 30–40%; EPAC1CBD chemical shift changes with HSA relative to those without HSA ([5]; 100 μM ESI-09): < 20%; reduction of average chemical shift changes with HSA vs without HSA ([5]; ESI-09 concentration yielding similar intensity losses): ~ 30%; increase of EPAC1CBD size profile (DLS) (EPAC1CBD [6]; ESI concentration above CAC): up to 5 nm; SPR signal with HSA relative to HSA and DMSO control ([8]; 250 μM ESI-09 with 25 μM HSA): no significant SPR signal increase; SPR signal with HSA relative to HSA and DMSO reference ([8]; 500 μM ESI-09 with 25 μM HSA): SPR signal significantly increases
